Results on 22 compounds are retold here after ChEMBL document CHEMBL5385938 (J Med Chem, 2024).

Each structure is given as a SMILES string. Active and inactive are the calls of the source. No cut-off for these calls is given here.

For orientation: IC50 means the concentration needed to halve the response being measured.

Data set [1] has as its system T47D. Description: Cytotoxicity against human T47D cells harboring PI3Kalpha H1047R mutant assessed as reduction in cell viability incubated for 72 hrs by CellTiter-Glo 2.0 luminescent cell viability assay. Format: functional, cell-based.
A short description of data set [2]: Metabolic stability in pooled human hepatocytes assessed as intrinsic clearance. The class given is ADME, Liver, Hepatocyte. As to conditions: read-out: CLH.
Data set [3] relates to SK-BR-3. Nature of the data set: Cytotoxicity against human SK-BR-3 cells harboring wildtype PI3Kalpha assessed as reduction in cell viability incubated for 72 hrs by CellTiter-Glo 2.0 luminescent cell viability assay. The note with it: SK-BR-3, 72 h. The class given is functional, cell-based. (In general: Cellular ATP, detected with luciferase, serves as a proxy for viable cell number.)

Data set [4] can be described thus: Selectivity ratio of IC50 for cytotoxicity against human SK-BR-3 cells harboring wild type PI3Kalpha to IC50 for cytotoxicity against human T47D cells harboring PI3Kalpha H1047R mutant. The class given is functional.
Data set [5] deals with T1, Phosphatidylinositol 4,5-bisphosphate 3-kinase catalytic subunit alpha isoform (Homo sapiens, UniProt P42336, H1047R). Description: Inhibition of recombinant N-terminal 6-His tagged full length human PI3Kalpha H1047R mutant using PIP2diC8 and PIP2:PS as substrate incubated for 1 hrs in presence of ATP by fluorescence based plate reader analysis.
The species named for data set [6] is Homo sapiens. Description: Selectivity ratio of IC50 for inhibition of recombinant N-terminal 6-His tagged full length human wildtype PI3Kalpha to IC50 for inhibition of recombinant N-terminal 6-His tagged full length human PI3Kalpha H1047R mutant.
Data set [7] has as its target T1, Phosphatidylinositol 4,5-bisphosphate 3-kinase catalytic subunit alpha isoform. Nature of the data set: Inhibition of PI3Kalpha H1047R mutant (unknown origin) using PI(4,5)P2:PS as substrate incubated in presence of ATP by ADP-Glo assay. A general note: ADP-Glo turns the ADP formed in a reaction into a luminescent signal.
Data set [8] has the same target.
Data set [9] is described as follows: Oral bioavailability in Beagle dog at 10 mg/kg measured upto 24 hrs. The note with it: in vivo. Format: ADME, organism-based, Canis lupus familiaris.
The subject of data set [10] is HCC1954. Nature of the data set: Antitumor activity against ER-/HER2+ human HCC1954 cells harboring endogenous PI3Kalpha H1047R mutant xenografted in NOD.CB17-Prkdcscid/NCrCr mouse assessed as tumor growth inhibition at 100 mg/kg, ip administered once a day for 14 days relative to control. The class given is functional. As to conditions: HCC1954, 336 h, time 14 day, read-out: TGI. Summed up: (§1)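 HCC1954 xenograft mice (ER-/HER2+ breast line, endogenous PI3Kα H1047R) were dosed IP for 14 days, at 100 mg/kg qd or 80 mg/kg b.i.d. Read-out was tumor growth inhibition or regression (%).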
Background: Xenograft models place foreign cells or tissue in a host animal.

Data set [11] in a line: In vivo inhibition of AKT phosphorylation in NOD.CB17-Prkdcscid/NCrCr mouse xenografted with ER-/HER+ human HCC1954 cells harboring PI3Kalpha H1047R mutant at 120 mg/kg, ip administered as single dose and measured after 8 hrs by immunoblotting analysis relative to control. Format: functional. The essentials: (§2)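 HCC1954 tumor-bearing mice received a single IP dose of 60 or 120 mg/kg. Tumor pAKT modulation was measured at 1 h and 8 h post dose, relative to control.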

A short description of data set [12]: Oral bioavailability in Sprague-Dawley rat at 100 mg/kg measured upto 24 hrs. The note with it: in vivo. The class given is ADME, organism-based.
The nature of data set [13]: Half-life in CD-1 mouse at 3 mg/kg, iv measured upto 24 hrs. Format: ADME, organism-based. As to conditions: in vivo.
Data set [14] relates to Mus musculus. Nature of the data set: In vivo inhibition of AKT phosphorylation in NOD.CB17-Prkdcscid/NCrCr mouse xenografted with ER-/HER+ human HCC1954 cells harboring PI3Kalpha H1047R mutant at 100 to 300 mg/kg, po measured upto 8 hrs by immunoblotting analysis. As to conditions: dose 100-300 mg/kg. The class given is functional, organism-based.
Data set [15] is described as follows: Volume of distribution at steady state in Sprague-Dawley rat at 100 mg/kg, po or 3 mg/kg, iv measured upto 24 hrs. Format: ADME, organism-based. The note with it: in vivo.
The nature of data set [16]: Volume of distribution at steady state in Beagle dog at 10 mg/kg, po or 2 mg/kg, iv measured upto 24 hrs. The class given is ADME, organism-based, Canis lupus familiaris. As to conditions: in vivo.
Data set [17] has as its system HCC1954. Nature of the data set: Antitumor activity against ER-/HER2+ human HCC1954 cells harboring endogenous PI3Kalpha H1047R mutant xenografted in NOD.CB17-Prkdcscid/NCrCr mouse assessed as tumor regression at 80 mg/kg, ip administered twice daily for 14 days relative to control. As to conditions: time 14 day. The class given is functional. Summed up: as §1
Data set [18] is described as follows: Drug uptake in NOD.CB17-Prkdcscid/NCrCr mouse xenografted with ER-/HER+ human HCC1954 cells harboring PI3Kalpha H1047R mutant at 60 to 120 mg/kg, ip administered as single dose and measured upto 8 hrs. The class given is ADME, organism-based. As to conditions: in vivo, dose 60-120 mg/kg.
A short description of data set [19]: Volume of distribution at steady state in CD-1 mouse at 100 mg/kg, po or 3 mg/kg, iv measured upto 24 hrs. Format: ADME, organism-based. As to conditions: in vivo.
A short description of data set [20]: Half-life in Beagle dog at 2 mg/kg, iv measured upto 24 hrs. The class given is ADME, organism-based, Canis lupus familiaris. The note with it: in vivo.
The nature of data set [21]: Half-life in Sprague-Dawley rat at 3 mg/kg, iv measured upto 24 hrs. Format: ADME, organism-based. As to conditions: in vivo.
Data set [22] is described as follows: In vivo inhibition of AKT phosphorylation in NOD.CB17-Prkdcscid/NCrCr mouse xenografted with ER-/HER+ human HCC1954 cells harboring PI3Kalpha H1047R mutant at 60 mg/kg, ip administered as single dose and measured after 8 hrs by immunoblotting analysis relative to control. The class given is functional. Summed up: as §2
The nature of data set [23]: Oral bioavailability in CD-1 mouse at 100 mg/kg measured upto 24 hrs. The class given is ADME, organism-based. As to conditions: in vivo.

T1 sequence (P42336 whole entry H1047R, canonical isoform): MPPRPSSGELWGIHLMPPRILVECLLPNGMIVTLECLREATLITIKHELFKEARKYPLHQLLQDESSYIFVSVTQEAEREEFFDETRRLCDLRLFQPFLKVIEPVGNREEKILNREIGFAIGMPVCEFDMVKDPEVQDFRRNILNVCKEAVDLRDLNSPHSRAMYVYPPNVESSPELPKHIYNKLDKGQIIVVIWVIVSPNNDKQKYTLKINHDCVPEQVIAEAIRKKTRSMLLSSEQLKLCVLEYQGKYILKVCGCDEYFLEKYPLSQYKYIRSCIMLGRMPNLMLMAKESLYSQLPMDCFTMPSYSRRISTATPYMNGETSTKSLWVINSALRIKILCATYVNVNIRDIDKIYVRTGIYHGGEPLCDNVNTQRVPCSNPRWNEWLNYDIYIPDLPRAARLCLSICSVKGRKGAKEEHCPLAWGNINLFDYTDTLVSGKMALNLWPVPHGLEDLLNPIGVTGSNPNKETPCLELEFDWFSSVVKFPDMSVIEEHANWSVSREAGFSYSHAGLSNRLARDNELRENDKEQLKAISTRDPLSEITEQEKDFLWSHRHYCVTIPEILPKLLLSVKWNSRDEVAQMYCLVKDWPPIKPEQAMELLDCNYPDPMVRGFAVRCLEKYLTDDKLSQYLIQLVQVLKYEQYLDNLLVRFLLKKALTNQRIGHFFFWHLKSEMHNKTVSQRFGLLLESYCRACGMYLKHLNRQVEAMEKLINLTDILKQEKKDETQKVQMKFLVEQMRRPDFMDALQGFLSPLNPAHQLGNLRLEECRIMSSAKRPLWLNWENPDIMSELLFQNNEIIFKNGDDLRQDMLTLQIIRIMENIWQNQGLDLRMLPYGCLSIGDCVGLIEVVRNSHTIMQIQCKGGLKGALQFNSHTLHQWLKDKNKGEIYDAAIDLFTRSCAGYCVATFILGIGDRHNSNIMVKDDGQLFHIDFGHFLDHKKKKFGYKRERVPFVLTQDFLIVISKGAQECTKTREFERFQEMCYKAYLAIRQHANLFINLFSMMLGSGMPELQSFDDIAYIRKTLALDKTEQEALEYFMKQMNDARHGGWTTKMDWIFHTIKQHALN

`Cc1cc([C@@H](C)Nc2ccccc2C(=O)O)c2nc(N3CCCC3)c(C#N)c(=O)n2c1`: the IC50 in [1] was 135 nM; in data set [3], more than 10000 nM. Also, in data set [2], the CLint scaled amounted to 78 mL/min/kg.

As to `Cc1cc([C@@H](C)Nc2nccnc2C(=O)O)c2nc(N3CCC(F)(F)CC3)c(C#N)c(=O)n2c1`, in [1], the half-inhibitory concentration (IC50) is 3720 nM.

As to `Cc1cc([C@@H](C)Nc2ccccc2C(=O)O)c2nc(N3CCCCC3)c(C)c(=O)n2c1`, the “Ratio IC50” value in [4] was 83. Further, the IC50 is 120 nM in [1] and more than 10000 nM in data set [3]. The CLint scaled in [2] stood at 340 mL/min/kg.

For `Cc1cc([C@@H](C)Nc2ccccc2C(=O)O)c2oc(N3CCC(C)(C)CC3)c(C)c(=O)c2c1`, the “Ratio IC50” value in data set [4] is given as 57. Besides, the figures for the half-inhibitory concentration (IC50) in data set [1] and in data set [3] were 160 nM and 9080 nM, respectively.

Turning to `Cc1cc(C(C)Nc2ccccc2C(=O)O)c2nc(N3CCCCC3)ncc2c1` (centres undefined), the IC50 in [1] and in [3] was more than 10000 nM each time.

As to `Cc1cc([C@@H](C)Nc2ccc(Cl)nc2C(=O)O)c2nc(N3CCC(F)(F)CC3)c(C#N)c(=O)n2c1`, the IC50 in [1] worked out at 304 nM.

Turning to `Cc1cc([C@@H](C)Nc2cccc(F)c2C(=O)O)c2nc(N3CCC(F)(F)CC3)c(C#N)c(=O)n2c1`, in data set [1], the IC50 was 566 nM.

Turning to `Cc1cc([C@@H](C)Nc2ccccc2C(=O)O)c2nc(N3CC4(C3)CC(F)(F)C4)c(C#N)c(=O)n2c1`, the 50% inhibitory concentration (IC50) in data set [1] and in data set [3] was more than 10000 nM in each case. Besides, the CLint scaled in data set [2] is 118 mL/min/kg.

Regarding `Cc1cc([C@@H](C)Nc2ccccc2C(=O)O)c2oc(N3CCCCC3)cc(=O)c2c1`, the IC50 in data set [5] is less than 500 nM. Also, the Ratio IC50 in data set [6] is 13.5.

As for `Cc1cc(C(C)Nc2ccccc2C(=O)O)c2nc(N3CCC(C)(C)CC3)n(C)c(=O)c2c1` (centres undefined), in data set [4], the “Ratio IC50” value stood at 2. Also, the values for the IC50 in [1] and in [3] were 6240 nM and more than 10000 nM, respectively.

Regarding `Cc1cc([C@@H](C)Nc2ccccc2C(=O)O)c2nc(N3CCS(=O)(=O)CC3)c(C#N)c(=O)n2c1`, the half-inhibitory concentration (IC50) in [1] and in data set [3] was more than 10000 nM in each case. Moreover, in data set [2], the CLint scaled was 5 mL/min/kg.

In the case of `Cc1cc([C@@H](C)Nc2ccccc2C(=O)O)c2nc(N3CCC(C)(C)CC3)c(C#N)c(=O)n2c1`, the IC50 in [1] is 151 nM; in data set [3], more than 10000 nM. Besides, in data set [2], the CLint scaled worked out at 76 mL/min/kg.

Consider `Cc1cc([C@@H](C)Nc2ccccc2C(=O)O)c2nc(N3CC(F)(F)C3)c(C#N)c(=O)n2c1`, for which the IC50 in [1] was 56 nM; in [3], more than 10000 nM. The CLint scaled in data set [2] stood at 24 mL/min/kg.

In the case of `Cc1cc([C@@H](C)Nc2ccccc2C(=O)O)c2nc(N3CCCCC3)cc(=O)n2c1`, in data set [4], the “Ratio IC50” value is listed as 9. Besides, the 50% inhibitory concentration (IC50) was 411 nM in [7], 1110 nM in data set [1] and more than 10000 nM in [3]. Further, the CLint scaled in data set [2] amounted to 181 mL/min/kg.

With `Cc1cc([C@@H](C)Nc2ccccc2C(=O)O)c2nc(N3CCCCC3)c(C#N)c(=O)n2c1`, the half-maximal inhibitory concentration (IC50) was found to be 86 nM in data set [1] and 9940 nM in data set [3]. Further, in [2], the CLint scaled turned out to be 79 mL/min/kg.

For the compound `Cc1cc([C@@H](C)Nc2ccccc2C(=O)O)c2nc(N3CCCCC3)c(F)c(=O)n2c1`, in [2], the CLint scaled came to 862 mL/min/kg.

For `Cc1cc([C@@H](C)Nc2ccccc2C(=O)O)c2nc(C3CCC(F)(F)CC3)c(C#N)c(=O)n2c1`, the results for the IC50 in data set [1] and in [3] were 246 nM and more than 10000 nM, respectively. In addition, the CLint scaled in data set [2] came to 12 mL/min/kg.

In turn, `Cc1ccccc1C1NC(=O)c2cc(NC3COC3)cc(NC(=O)c3csc4ccccc34)c21` (centres undefined) registered an IC50 in data set [8] not above 100 nM.

`Cc1cc([C@@H](C)Nc2ccc(Cl)cc2C(=O)O)c2nc(N3CCC(F)(F)CC3)c(C#N)c(=O)n2c1`: the IC50 in data set [1] turned out to be 627 nM.

For `Cc1cc([C@@H](C)Nc2cscc2C(=O)O)c2nc(N3CCC(F)(F)CC3)c(C#N)c(=O)n2c1`, the IC50 in data set [1] came out at 183 nM.

Turning to `Cc1cc([C@@H](C)Nc2ccccc2C(=O)O)c2nc(N3CC4CC(C3)C4(F)F)c(C#N)c(=O)n2c1`, the IC50 in data set [1] was 71 nM; in [3] it was more than 10000 nM. Also, in data set [2], the CLint scaled is 39 mL/min/kg.

For the compound `Cc1cc([C@@H](C)Nc2ccccc2C(=O)O)c2nc(N3CCC(F)(F)CC3)c(C#N)c(=O)n2c1`, the F in data set [9] is given as 7%; in data set [12], 57%; in [23] it was 48%. Further, the inhibition in vivo at 100 mg/kg in data set [10] turned out to be 88%. The inhibition in vivo at 120 mg/kg in data set [11] stood at 81%. The t1/2 in data set [13] worked out at 2 h; in data set [20], 0.7 h; in [21], 3.5 h. Also, in [14], the inhibition entry was “inactive”. For the same compound, the IC50 worked out at 73 nM in data set [7], 48 nM in [1] and 8970 nM in data set [3]. The Vdss came to 4.8 L/kg in data set [15], 1.5 L/kg in [16] and 13.6 L/kg in data set [19]. Moreover, the CLint scaled in [2] came out at 29 mL/min/kg. For the same compound, the Activity in data set [17] is -34%. The Drug uptake result in data set [18] is listed as “Active”. Also, the inhibition in vivo at 60 mg/kg in [22] was found to be 42%.
